According to ChEMBL document CHEMBL1146019, “Structure-based design of novel HIV-1 protease inhibitors to combat drug resistance” (J Med Chem, 2006):

Tested on: Human immunodeficiency virus 1
Experiment: Antiviral activity against HIV1 BA-L isolate in human PHA-PBMC cells
Assay type: functional, organism-based
Conditions: Human immunodeficiency virus 1, PBMC
In short: (§1)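 PHA-activated PBMC (1 × 10⁶/mL) were exposed to 50 TCID₅₀ of each isolate and cultured with or without drug in 10-fold serial dilutions. On day 7, supernatant p24 Gag was measured by chemiluminescent enzyme immunoassay. IC₅₀ was the concentration suppressing p24 production by 50% relative to drug-free control cultures. Assays were run in triplicate.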

Compound | IC50
CC(C)(C)NC(=O)[C@@H]1CN(Cc2cccnc2)CCN1C[C@@H](O)C[C@@H](Cc1ccccc1)C(=O)N[C@H]1c2ccccc2C[C@H]1O | 24 nM
CC(C)(C)NC(=O)[C@@H]1C[C@@H]2CCCC[C@@H]2CN1C[C@@H](O)[C@H](Cc1ccccc1)NC(=O)[C@H](CC(N)=O)NC(=O)c1ccc2ccccc2n1 | 18 nM
CC(C)CN(C[C@@H](O)[C@H](Cc1ccccc1)NC(=O)O[C@H]1CCOC1)S(=O)(=O)c1ccc(N)cc1 | 29 nM
CC(C)c1nc(CN(C)C(=O)N[C@H](C(=O)N[C@@H](Cc2ccccc2)C[C@H](O)[C@H](Cc2ccccc2)NC(=O)OCc2cncs2)C(C)C)cs1 [RITONAVIR] | 36 nM

Tested on: Human immunodeficiency virus 1
Experiment: Antiviral activity against multi drug-resistant HIV1 B variant in human PHA-PBMC cells
Assay type: functional, organism-based
Conditions: Human immunodeficiency virus 1, PBMC
In short: (§2)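 PHA-activated peripheral blood mononuclear cells (1 × 10⁶/mL) infected with 50 TCID₅₀ of each isolate and cultured with or without drug in 10-fold serial dilutions. On day 7, p24 Gag protein in the supernatant was measured by automated chemiluminescent enzyme immunoassay. IC₅₀ was the concentration suppressing p24 production by 50% relative to drug-free control cultures. Assays were run in triplicate.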

Compound | IC50
CC(C)(C)NC(=O)[C@@H]1CN(Cc2cccnc2)CCN1C[C@@H](O)C[C@@H](Cc1ccccc1)C(=O)N[C@H]1c2ccccc2C[C@H]1O | > 1000 nM
CC(C)CN(C[C@@H](O)[C@H](Cc1ccccc1)NC(=O)O[C@H]1CCOC1)S(=O)(=O)c1ccc(N)cc1 | 290 nM
CC(C)c1nc(CN(C)C(=O)N[C@H](C(=O)N[C@@H](Cc2ccccc2)C[C@H](O)[C@H](Cc2ccccc2)NC(=O)OCc2cncs2)C(C)C)cs1 [RITONAVIR] | > 1000 nM

Tested on: Human immunodeficiency virus 1
Experiment: Antiviral activity against multi drug-resistant HIV1 EV variant in human PHA-PBMC cells
Assay type: functional, organism-based
Conditions: Human immunodeficiency virus 1, PBMC
In short: as §2

Compound | IC50
CC(C)(C)NC(=O)[C@@H]1CN(Cc2cccnc2)CCN1C[C@@H](O)C[C@@H](Cc1ccccc1)C(=O)N[C@H]1c2ccccc2C[C@H]1O | > 1000 nM
CC(C)(C)NC(=O)[C@@H]1C[C@@H]2CCCC[C@@H]2CN1C[C@@H](O)[C@H](Cc1ccccc1)NC(=O)[C@H](CC(N)=O)NC(=O)c1ccc2ccccc2n1 | > 1000 nM
CC(C)CN(C[C@@H](O)[C@H](Cc1ccccc1)NC(=O)O[C@H]1CCOC1)S(=O)(=O)c1ccc(N)cc1 | > 1000 nM
CC(C)c1nc(CN(C)C(=O)N[C@H](C(=O)N[C@@H](Cc2ccccc2)C[C@H](O)[C@H](Cc2ccccc2)NC(=O)OCc2cncs2)C(C)C)cs1 [RITONAVIR] | > 1000 nM

Tested on: Human immunodeficiency virus 1
Experiment: Antiviral activity against multi drug-resistant HIV1 G variant in human PHA-PBMC cells
Assay type: functional, organism-based
Conditions: Human immunodeficiency virus 1, PBMC
In short: as §2

Compound | IC50
CC(C)(C)NC(=O)[C@@H]1CN(Cc2cccnc2)CCN1C[C@@H](O)C[C@@H](Cc1ccccc1)C(=O)N[C@H]1c2ccccc2C[C@H]1O | 500 nM
CC(C)(C)NC(=O)[C@@H]1C[C@@H]2CCCC[C@@H]2CN1C[C@@H](O)[C@H](Cc1ccccc1)NC(=O)[C@H](CC(N)=O)NC(=O)c1ccc2ccccc2n1 | 59 nM
CC(C)CN(C[C@@H](O)[C@H](Cc1ccccc1)NC(=O)O[C@H]1CCOC1)S(=O)(=O)c1ccc(N)cc1 | 310 nM
CC(C)c1nc(CN(C)C(=O)N[C@H](C(=O)N[C@@H](Cc2ccccc2)C[C@H](O)[C@H](Cc2ccccc2)NC(=O)OCc2cncs2)C(C)C)cs1 [RITONAVIR] | > 1000 nM

Tested on: Human immunodeficiency virus 2
Experiment: Antiviral activity against HIV2 EHO isolate in human MT2 cells
Assay type: functional, organism-based
Conditions: Human immunodeficiency virus 2, MT2
In short: (§3)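 MT-2 cells (2 × 10⁴/mL) were infected with 100 TCID₅₀ of virus and incubated with various drug concentrations at 37 °C for 7 days. MTT was then added for 2 h at 37 °C, formazan was dissolved in acidified 2-propanol with 4% Triton X-100, and optical density was read. Assays were run in duplicate or triplicate.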

Compound | IC50
CC(C)(C)NC(=O)[C@@H]1CN(Cc2cccnc2)CCN1C[C@@H](O)C[C@@H](Cc1ccccc1)C(=O)N[C@H]1c2ccccc2C[C@H]1O | 13 nM
CC(C)(C)NC(=O)[C@@H]1C[C@@H]2CCCC[C@@H]2CN1C[C@@H](O)[C@H](Cc1ccccc1)NC(=O)[C@H](CC(N)=O)NC(=O)c1ccc2ccccc2n1 | 1.9 nM
CC(C)CN(C[C@@H](O)[C@H](Cc1ccccc1)NC(=O)O[C@H]1CCOC1)S(=O)(=O)c1ccc(N)cc1 | 440 nM
CC(C)c1nc(CN(C)C(=O)N[C@H](C(=O)N[C@@H](Cc2ccccc2)C[C@H](O)[C@H](Cc2ccccc2)NC(=O)OCc2cncs2)C(C)C)cs1 [RITONAVIR] | 290 nM

Tested on: Human immunodeficiency virus 1
Experiment: Antiviral activity against HIV1 LAI isolate in human MT2 cells
Assay type: functional, organism-based
Conditions: Human immunodeficiency virus 1, MT2
In short: as §3

Compound | IC50
CC(C)(C)NC(=O)[C@@H]1CN(Cc2cccnc2)CCN1C[C@@H](O)C[C@@H](Cc1ccccc1)C(=O)N[C@H]1c2ccccc2C[C@H]1O | 26 nM
CC(C)(C)NC(=O)[C@@H]1C[C@@H]2CCCC[C@@H]2CN1C[C@@H](O)[C@H](Cc1ccccc1)NC(=O)[C@H](CC(N)=O)NC(=O)c1ccc2ccccc2n1 | 24 nM
CC(C)CN(C[C@@H](O)[C@H](Cc1ccccc1)NC(=O)O[C@H]1CCOC1)S(=O)(=O)c1ccc(N)cc1 | 24 nM
CC(C)c1nc(CN(C)C(=O)N[C@H](C(=O)N[C@@H](Cc2ccccc2)C[C@H](O)[C@H](Cc2ccccc2)NC(=O)OCc2cncs2)C(C)C)cs1 [RITONAVIR] | 34 nM

Tested on: Human immunodeficiency virus 1
Experiment: Antiviral activity against multi drug-resistant HIV1 TM variant in human PHA-PBMC cells
Assay type: functional, organism-based
Conditions: Human immunodeficiency virus 1, PBMC
In short: as §2

Compound | IC50
CC(C)(C)NC(=O)[C@@H]1CN(Cc2cccnc2)CCN1C[C@@H](O)C[C@@H](Cc1ccccc1)C(=O)N[C@H]1c2ccccc2C[C@H]1O | > 1000 nM
CC(C)(C)NC(=O)[C@@H]1C[C@@H]2CCCC[C@@H]2CN1C[C@@H](O)[C@H](Cc1ccccc1)NC(=O)[C@H](CC(N)=O)NC(=O)c1ccc2ccccc2n1 | 250 nM
CC(C)CN(C[C@@H](O)[C@H](Cc1ccccc1)NC(=O)O[C@H]1CCOC1)S(=O)(=O)c1ccc(N)cc1 | 220 nM
CC(C)c1nc(CN(C)C(=O)N[C@H](C(=O)N[C@@H](Cc2ccccc2)C[C@H](O)[C@H](Cc2ccccc2)NC(=O)OCc2cncs2)C(C)C)cs1 [RITONAVIR] | > 1000 nM

Tested on: Human immunodeficiency virus 1
Experiment: Antiviral activity against multi drug-resistant HIV1 C variant in human PHA-PBMC cells
Assay type: functional, organism-based
Conditions: Human immunodeficiency virus 1, PBMC
In short: as §2

Compound | IC50
CC(C)(C)NC(=O)[C@@H]1CN(Cc2cccnc2)CCN1C[C@@H](O)C[C@@H](Cc1ccccc1)C(=O)N[C@H]1c2ccccc2C[C@H]1O | 500 nM
CC(C)(C)NC(=O)[C@@H]1C[C@@H]2CCCC[C@@H]2CN1C[C@@H](O)[C@H](Cc1ccccc1)NC(=O)[C@H](CC(N)=O)NC(=O)c1ccc2ccccc2n1 | 100 nM
CC(C)CN(C[C@@H](O)[C@H](Cc1ccccc1)NC(=O)O[C@H]1CCOC1)S(=O)(=O)c1ccc(N)cc1 | 300 nM
CC(C)c1nc(CN(C)C(=O)N[C@H](C(=O)N[C@@H](Cc2ccccc2)C[C@H](O)[C@H](Cc2ccccc2)NC(=O)OCc2cncs2)C(C)C)cs1 [RITONAVIR] | > 1000 nM

Tested on: Human immunodeficiency virus 1
Experiment: Antiviral activity against multi drug-resistant HIV1 ES variant in human PHA-PBMC cells
Assay type: functional, organism-based
Conditions: Human immunodeficiency virus 1, PBMC
In short: as §2

Compound | IC50
CC(C)(C)NC(=O)[C@@H]1CN(Cc2cccnc2)CCN1C[C@@H](O)C[C@@H](Cc1ccccc1)C(=O)N[C@H]1c2ccccc2C[C@H]1O | > 1000 nM
CC(C)(C)NC(=O)[C@@H]1C[C@@H]2CCCC[C@@H]2CN1C[C@@H](O)[C@H](Cc1ccccc1)NC(=O)[C@H](CC(N)=O)NC(=O)c1ccc2ccccc2n1 | > 1000 nM
CC(C)CN(C[C@@H](O)[C@H](Cc1ccccc1)NC(=O)O[C@H]1CCOC1)S(=O)(=O)c1ccc(N)cc1 | > 1000 nM
CC(C)c1nc(CN(C)C(=O)N[C@H](C(=O)N[C@@H](Cc2ccccc2)C[C@H](O)[C@H](Cc2ccccc2)NC(=O)OCc2cncs2)C(C)C)cs1 [RITONAVIR] | > 1000 nM

Tested on: Human immunodeficiency virus 1
Experiment: Antiviral activity against HIV1 LAI isolate in human PHA-PBMC cells
Assay type: functional, organism-based
Conditions: Human immunodeficiency virus 1, PBMC
In short: as §1

Compound | IC50
CC(C)(C)NC(=O)[C@@H]1CN(Cc2cccnc2)CCN1C[C@@H](O)C[C@@H](Cc1ccccc1)C(=O)N[C@H]1c2ccccc2C[C@H]1O | 32 nM
CC(C)(C)NC(=O)[C@@H]1C[C@@H]2CCCC[C@@H]2CN1C[C@@H](O)[C@H](Cc1ccccc1)NC(=O)[C@H](CC(N)=O)NC(=O)c1ccc2ccccc2n1 | 14 nM
CC(C)CN(C[C@@H](O)[C@H](Cc1ccccc1)NC(=O)O[C@H]1CCOC1)S(=O)(=O)c1ccc(N)cc1 | 34 nM
CC(C)c1nc(CN(C)C(=O)N[C@H](C(=O)N[C@@H](Cc2ccccc2)C[C@H](O)[C@H](Cc2ccccc2)NC(=O)OCc2cncs2)C(C)C)cs1 [RITONAVIR] | 43 nM

Tested on: Human immunodeficiency virus 1
Experiment: Antiviral activity against multi drug-resistant HIV1 K variant in human PHA-PBMC cells
Assay type: functional, organism-based
Conditions: Human immunodeficiency virus 1, PBMC
In short: as §2

Compound | IC50
CC(C)(C)NC(=O)[C@@H]1CN(Cc2cccnc2)CCN1C[C@@H](O)C[C@@H](Cc1ccccc1)C(=O)N[C@H]1c2ccccc2C[C@H]1O | 260 nM
CC(C)(C)NC(=O)[C@@H]1C[C@@H]2CCCC[C@@H]2CN1C[C@@H](O)[C@H](Cc1ccccc1)NC(=O)[C@H](CC(N)=O)NC(=O)c1ccc2ccccc2n1 | 20 nM
CC(C)CN(C[C@@H](O)[C@H](Cc1ccccc1)NC(=O)O[C@H]1CCOC1)S(=O)(=O)c1ccc(N)cc1 | 68 nM
CC(C)c1nc(CN(C)C(=O)N[C@H](C(=O)N[C@@H](Cc2ccccc2)C[C@H](O)[C@H](Cc2ccccc2)NC(=O)OCc2cncs2)C(C)C)cs1 [RITONAVIR] | 57 nM

Tested on: Human immunodeficiency virus 1
Experiment: Antiviral activity against multi drug-resistant HIV1 ET variant in human PHA-PBMC cells
Assay type: functional, organism-based
Conditions: Human immunodeficiency virus 1, PBMC
In short: as §2

Compound | IC50
CC(C)(C)NC(=O)[C@@H]1CN(Cc2cccnc2)CCN1C[C@@H](O)C[C@@H](Cc1ccccc1)C(=O)N[C@H]1c2ccccc2C[C@H]1O | 30 nM
CC(C)(C)NC(=O)[C@@H]1C[C@@H]2CCCC[C@@H]2CN1C[C@@H](O)[C@H](Cc1ccccc1)NC(=O)[C@H](CC(N)=O)NC(=O)c1ccc2ccccc2n1 | 17 nM
CC(C)CN(C[C@@H](O)[C@H](Cc1ccccc1)NC(=O)O[C@H]1CCOC1)S(=O)(=O)c1ccc(N)cc1 | 23 nM
CC(C)c1nc(CN(C)C(=O)N[C@H](C(=O)N[C@@H](Cc2ccccc2)C[C@H](O)[C@H](Cc2ccccc2)NC(=O)OCc2cncs2)C(C)C)cs1 [RITONAVIR] | 15 nM
